Assay results reported in ChEMBL document CHEMBL4376814, “Novel cyclin-dependent kinase 9 (CDK9) inhibitor with suppression of cancer stemness activity against non-small-cell lung cancer” (Eur J Med Chem, 2019).
The source made the active and inactive calls. The calls are words filed in the database; no cut-off is given here.

Key:
[1] = tested on: SiHa; assay: Antiproliferative activity against human SiHa cells assessed as inhibition of cell viability at 500 nM after 72 hrs by CCK-8 assay relative to control; assay type: functional
Outline: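 Single-concentration viability screen using CCK-8. Cells were seeded at 3000/well and treated for 72 h. A450 read after 1-4 h with reagent. Percent inhibition calculated against untreated control and blank wells as (Ac−As)/(Ac−Ab)×100%.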

[2] = tested on: A549; assay: Antiproliferative activity against human A549 cells assessed as inhibition of cell viability after 72 hrs by CCK-8 assay; assay type: functional, cell-based; conditions: A549, 72 h
Outline: (§1)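 Cells kept at 37 °C, 5% CO2 in DMEM or RPMI-1640 with 10% FBS and 1% penicillin/streptomycin, then seeded at 3000 cells/well (adherent) or 10,000 cells/well (suspension). Exposed to a range of concentrations for 72 h. CCK-8 added for 1-4 h before reading A450. […] Three independent experiments.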

[3] = tested on: NCI-H1975; assay: Antiproliferative activity against human NCI-H1975 cells assessed as inhibition of cell viability after 72 hrs by CCK-8 assay; assay type: functional, cell-based; conditions: NCI-H1975, 72 h; outline: as §1
[4] = tested on: Jurkat; assay: Antiproliferative activity against human Jurkat cells assessed as inhibition of cell viability after 72 hrs by CCK-8 assay; assay type: functional, cell-based; outline: as §1
[5] = tested on: A549; assay: Induction of apoptosis in human A549 cells assessed as late apoptotic cells at 0.25 uM after 48 hrs by AnnexinV-FITC/PI staining-based flow cytometric analysis (reference value: 7.66%); assay type: functional
[6] = tested on: A549; assay: Downregulation of OCT4 in human A549 cells at 0.25 to 1 uM by Western blot analysis; assay type: functional, cell-based
[7] = tested on: Serine/threonine-protein kinase B-raf (Homo sapiens), P15056 [V600E]; assay: Inhibition of recombinant human BRAF V599E mutant (416 to end residues) at 1 uM using myelin basic protein as substrate measured after 40 mins in presence of [gamma33P]ATP by scintillation counting method relative to control
Serine/threonine-protein kinase B-raf (Homo sapiens), P15056 [V600E], sequence (P15056 whole entry V600E): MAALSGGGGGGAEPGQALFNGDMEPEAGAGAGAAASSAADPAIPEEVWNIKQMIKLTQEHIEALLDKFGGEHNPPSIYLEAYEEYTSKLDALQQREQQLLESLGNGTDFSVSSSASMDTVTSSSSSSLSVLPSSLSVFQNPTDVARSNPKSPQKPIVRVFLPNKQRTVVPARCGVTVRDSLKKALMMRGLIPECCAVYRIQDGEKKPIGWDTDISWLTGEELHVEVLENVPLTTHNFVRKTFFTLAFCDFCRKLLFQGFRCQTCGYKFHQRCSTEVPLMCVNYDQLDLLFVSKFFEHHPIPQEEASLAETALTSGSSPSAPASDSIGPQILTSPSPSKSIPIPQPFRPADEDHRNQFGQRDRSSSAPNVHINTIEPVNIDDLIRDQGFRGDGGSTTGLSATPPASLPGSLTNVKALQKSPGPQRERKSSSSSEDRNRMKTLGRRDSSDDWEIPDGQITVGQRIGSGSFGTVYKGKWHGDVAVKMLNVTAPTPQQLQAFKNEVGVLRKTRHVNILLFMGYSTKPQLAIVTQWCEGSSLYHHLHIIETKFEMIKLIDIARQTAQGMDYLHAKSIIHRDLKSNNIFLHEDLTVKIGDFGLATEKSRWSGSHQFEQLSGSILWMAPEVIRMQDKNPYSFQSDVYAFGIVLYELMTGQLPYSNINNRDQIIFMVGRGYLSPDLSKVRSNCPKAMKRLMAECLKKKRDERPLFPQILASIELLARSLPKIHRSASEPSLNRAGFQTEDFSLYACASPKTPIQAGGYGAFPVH

[8] = biological target: Mitogen-activated protein kinase kinase kinase 11 (Homo sapiens) (UniProt Q16584); assay: Inhibition of human MLK3 at 1 uM by radiometric method relative to control
Outline: (§2)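 Percent inhibition of kinase activity at a single compound concentration, measured by the outsourced Eurofins KinaseProfiler panel. Values are the mean of two independent experiments.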

[9] = biological target: Ribosomal protein S6 kinase alpha-4 (Homo sapiens) (UniProt O75676); assay: Inhibition of recombinant human MSK2 (2 to end residues) at 1 uM using GRPRTSSFAEGKK as substrate measured after 40 mins in presence of [gamma33P]ATP by scintillation counting method relative to control
Ribosomal protein S6 kinase alpha-4 (Homo sapiens), sequence (O75676 whole entry, looked up): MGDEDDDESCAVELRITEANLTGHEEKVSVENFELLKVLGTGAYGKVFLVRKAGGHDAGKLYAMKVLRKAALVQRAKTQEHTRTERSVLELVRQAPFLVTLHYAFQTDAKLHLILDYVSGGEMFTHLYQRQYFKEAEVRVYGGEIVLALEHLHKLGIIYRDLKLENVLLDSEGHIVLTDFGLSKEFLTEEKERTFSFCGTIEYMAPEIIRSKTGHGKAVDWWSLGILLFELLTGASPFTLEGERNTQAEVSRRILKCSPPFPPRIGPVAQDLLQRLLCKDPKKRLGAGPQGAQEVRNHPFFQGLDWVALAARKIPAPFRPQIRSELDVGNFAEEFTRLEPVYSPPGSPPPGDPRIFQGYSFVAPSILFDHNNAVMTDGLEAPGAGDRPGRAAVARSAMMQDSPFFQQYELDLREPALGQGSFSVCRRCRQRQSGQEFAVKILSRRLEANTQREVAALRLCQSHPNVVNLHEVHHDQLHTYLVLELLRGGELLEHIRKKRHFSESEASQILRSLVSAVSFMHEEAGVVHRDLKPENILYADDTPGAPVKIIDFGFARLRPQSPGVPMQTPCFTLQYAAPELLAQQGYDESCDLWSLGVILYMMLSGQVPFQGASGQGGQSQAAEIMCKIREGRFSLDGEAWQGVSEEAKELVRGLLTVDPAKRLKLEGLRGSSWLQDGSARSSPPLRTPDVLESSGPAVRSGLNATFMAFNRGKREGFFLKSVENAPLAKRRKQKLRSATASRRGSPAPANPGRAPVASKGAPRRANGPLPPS

[10] = biological target: Myosin light chain kinase 2, skeletal/cardiac muscle (Homo sapiens) (UniProt Q9H1R3); assay: Inhibition of recombinant full length human MYLK2 at 1 uM using KKLNRTLSFAEPG as substrate measured after 40 mins in presence of [gamma33P]ATP by scintillation counting method relative to control
Myosin light chain kinase 2, skeletal/cardiac muscle (Homo sapiens), sequence (Q9H1R3 whole entry): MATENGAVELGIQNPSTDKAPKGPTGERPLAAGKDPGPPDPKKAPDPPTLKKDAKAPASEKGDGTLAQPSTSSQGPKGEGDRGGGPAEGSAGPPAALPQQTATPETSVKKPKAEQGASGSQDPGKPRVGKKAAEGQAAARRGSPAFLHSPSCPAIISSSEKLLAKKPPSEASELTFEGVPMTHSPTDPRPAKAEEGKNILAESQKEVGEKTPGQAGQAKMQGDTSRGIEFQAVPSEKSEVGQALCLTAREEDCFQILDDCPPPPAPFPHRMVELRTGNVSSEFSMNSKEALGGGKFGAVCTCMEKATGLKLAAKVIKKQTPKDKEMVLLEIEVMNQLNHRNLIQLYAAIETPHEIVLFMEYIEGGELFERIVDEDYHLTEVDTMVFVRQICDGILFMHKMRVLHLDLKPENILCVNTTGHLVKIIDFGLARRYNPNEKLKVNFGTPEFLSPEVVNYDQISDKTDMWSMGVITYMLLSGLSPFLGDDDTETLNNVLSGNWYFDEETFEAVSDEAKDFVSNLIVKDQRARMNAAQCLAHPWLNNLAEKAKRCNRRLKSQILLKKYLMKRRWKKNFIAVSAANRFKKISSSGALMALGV
Outline: (§3)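 Single-point inhibition at 1 µM was measured in the Eurofins KinaseProfiler panel. Values are the mean of two independent experiments.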

[11] = biological target: Calcium/calmodulin-dependent protein kinase type IV (Homo sapiens) (UniProt Q16566); assay: Inhibition of recombinant full-length human CaMK4 at 1 uM using calmodulin as substrate measured after 40 mins in presence of [gamma33P]ATP by scintillation counting method relative to control
Calcium/calmodulin-dependent protein kinase type IV (Homo sapiens), sequence (Q16566 whole entry): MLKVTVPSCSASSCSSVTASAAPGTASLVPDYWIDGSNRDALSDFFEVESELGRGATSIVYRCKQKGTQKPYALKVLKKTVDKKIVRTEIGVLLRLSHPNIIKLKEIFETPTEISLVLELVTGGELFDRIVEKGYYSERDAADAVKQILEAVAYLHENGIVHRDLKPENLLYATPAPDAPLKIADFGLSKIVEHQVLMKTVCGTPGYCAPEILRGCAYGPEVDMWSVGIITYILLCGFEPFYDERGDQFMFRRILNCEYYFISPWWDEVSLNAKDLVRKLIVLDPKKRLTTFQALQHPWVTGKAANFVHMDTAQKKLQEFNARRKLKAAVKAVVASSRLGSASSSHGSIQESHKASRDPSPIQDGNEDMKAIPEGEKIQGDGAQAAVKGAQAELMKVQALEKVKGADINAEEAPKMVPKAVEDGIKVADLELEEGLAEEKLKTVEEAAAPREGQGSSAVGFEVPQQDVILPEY

[12] = tested on: CDK18/Cyclin Y (Homo sapiens), Q07002+Q8ND76 [T166M]; assay: Inhibition of recombinant full length human cyclinY/CDK18 T166M mutant at 1 uM using YRRAAVPPSPSLS as substrate measured after 40 mins in presence of [gamma33P]ATP by scintillation counting method relative to control; assay type: protein-complex assay; outline: as §3
[13] = biological target: Casein kinase I isoform gamma-1 (Homo sapiens) (UniProt Q9HCP0); assay: Inhibition of recombinant human CK1gamma1 (25 to 355 residues) at 1 uM using KRRRALS(p)VASLPGL as substrate measured after 40 mins in presence of [gamma33P]ATP by scintillation counting method relative to control; outline: as §3
[14] = biological target: Serine/threonine-protein kinase NLK (Homo sapiens) (UniProt Q9UBE8); assay: Inhibition of recombinant human NLK (121 to end residues) at 1 uM using myelin basic protein as substrate measured after 40 mins in presence of [gamma33P]ATP by scintillation counting method relative to control
[15] = species on record: Homo sapiens; assay: Inhibition of recombinant human PRAK R291E mutant at 1 uM using KKLRRTLSVA as substrate measured after 40 mins in presence of [gamma33P]ATP by scintillation counting method relative to control
[16] = biological target: cGMP-dependent protein kinase 2 (Homo sapiens) (UniProt Q13237); assay: Inhibition of recombinant full-length human PRKG2 at 1 uM using KKLRRTLSFAEPG as substrate measured after 40 mins in presence of [gamma33P]ATP by scintillation counting method relative to control
[17] = biological target: Receptor-interacting serine/threonine-protein kinase 2 (Homo sapiens) (UniProt O43353); assay: Inhibition of human RIPK2 (1 to 299 residues) at 1 uM using myelin basic protein as substrate measured after 120 mins in presence of [gamma33P]ATP by scintillation counting method relative to control; outline: as §2
Receptor-interacting serine/threonine-protein kinase 2 (Homo sapiens), sequence (O43353 whole entry, the tested form may be a part): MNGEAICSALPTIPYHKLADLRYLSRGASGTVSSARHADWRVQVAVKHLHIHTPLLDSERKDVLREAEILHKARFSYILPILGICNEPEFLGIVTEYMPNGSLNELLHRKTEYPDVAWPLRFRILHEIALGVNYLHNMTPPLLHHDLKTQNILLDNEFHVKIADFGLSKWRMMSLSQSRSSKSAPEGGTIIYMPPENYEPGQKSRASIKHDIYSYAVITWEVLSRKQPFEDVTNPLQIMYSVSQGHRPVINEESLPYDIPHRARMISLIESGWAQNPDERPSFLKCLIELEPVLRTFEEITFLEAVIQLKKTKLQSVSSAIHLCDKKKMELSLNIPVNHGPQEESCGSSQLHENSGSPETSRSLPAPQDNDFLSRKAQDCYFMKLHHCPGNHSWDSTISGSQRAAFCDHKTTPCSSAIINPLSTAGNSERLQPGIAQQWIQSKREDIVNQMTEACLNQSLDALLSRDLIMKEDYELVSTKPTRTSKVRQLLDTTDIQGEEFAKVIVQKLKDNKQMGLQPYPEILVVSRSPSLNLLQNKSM

[18] = biological target: Receptor-type tyrosine-protein kinase FLT3 (Homo sapiens) (UniProt P36888); assay: Inhibition of recombinant human Flt3 (564 to end residues) at 1 uM using EAIYAAPFAKKK as substrate measured after 40 mins in presence of [gamma33P]ATP by scintillation counting method relative to control
[19] = biological target: Homeodomain-interacting protein kinase 1 (Homo sapiens) (UniProt Q86Z02); assay: Inhibition of recombinant human activated HIPK1 (158 to 555 residues) at 1 uM using myelin basic protein as substrate measured after 40 mins in presence of [gamma33P]ATP by scintillation counting method relative to control
[20] = biological target: Tyrosine-protein kinase Srms (Homo sapiens) (UniProt Q9H3Y6); assay: Inhibition of human SRMS at 1 uM by radiometric method relative to control; outline: as §2
[21] = biological target: Serine/threonine-protein kinase 32A (Homo sapiens) (UniProt Q8WU08); assay: Inhibition of recombinant full-length human STK32A at 1 uM using casein as substrate measured after 120 mins in presence of [gamma33P]ATP by scintillation counting method relative to control
[22] = biological target: Serine/threonine-protein kinase TBK1 (Homo sapiens) (UniProt Q9UHD2); assay: Inhibition of recombinant full-length human TBK1 at 1 uM using KRRRALS(p)VASLPGL as substrate measured after 40 mins in presence of [gamma33P]ATP by scintillation counting method relative to control; outline: as §3
Serine/threonine-protein kinase TBK1 (Homo sapiens), sequence (Q9UHD2 whole entry): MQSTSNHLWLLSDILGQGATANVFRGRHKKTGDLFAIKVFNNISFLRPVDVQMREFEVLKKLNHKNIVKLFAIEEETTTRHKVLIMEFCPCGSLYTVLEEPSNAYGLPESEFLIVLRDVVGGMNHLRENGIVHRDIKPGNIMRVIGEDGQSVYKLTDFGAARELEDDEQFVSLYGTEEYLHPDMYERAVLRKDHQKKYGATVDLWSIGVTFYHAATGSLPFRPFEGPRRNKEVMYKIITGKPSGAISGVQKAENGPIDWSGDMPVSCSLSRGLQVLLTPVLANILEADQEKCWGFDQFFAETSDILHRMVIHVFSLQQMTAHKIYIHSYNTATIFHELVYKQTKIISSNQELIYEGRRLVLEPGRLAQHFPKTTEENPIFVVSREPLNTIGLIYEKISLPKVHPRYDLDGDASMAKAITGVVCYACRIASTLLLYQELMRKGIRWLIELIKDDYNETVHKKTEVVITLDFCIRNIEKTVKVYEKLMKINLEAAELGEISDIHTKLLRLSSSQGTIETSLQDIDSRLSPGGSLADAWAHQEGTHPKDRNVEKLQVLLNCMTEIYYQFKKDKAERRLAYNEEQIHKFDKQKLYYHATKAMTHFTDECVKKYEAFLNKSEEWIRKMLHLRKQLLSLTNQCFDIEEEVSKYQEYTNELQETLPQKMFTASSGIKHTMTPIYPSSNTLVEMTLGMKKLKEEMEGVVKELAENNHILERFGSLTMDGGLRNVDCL

[23] = biological target: Tribbles homolog 2 (Homo sapiens) (UniProt Q92519); assay: Inhibition of recombinant full-length human TRB2 at 1 uM using RRRFRPASPLRGPPK as substrate measured after 120 mins in presence of [gamma33P]ATP by scintillation counting method relative to control
Tribbles homolog 2 (Homo sapiens), sequence (Q92519 whole entry): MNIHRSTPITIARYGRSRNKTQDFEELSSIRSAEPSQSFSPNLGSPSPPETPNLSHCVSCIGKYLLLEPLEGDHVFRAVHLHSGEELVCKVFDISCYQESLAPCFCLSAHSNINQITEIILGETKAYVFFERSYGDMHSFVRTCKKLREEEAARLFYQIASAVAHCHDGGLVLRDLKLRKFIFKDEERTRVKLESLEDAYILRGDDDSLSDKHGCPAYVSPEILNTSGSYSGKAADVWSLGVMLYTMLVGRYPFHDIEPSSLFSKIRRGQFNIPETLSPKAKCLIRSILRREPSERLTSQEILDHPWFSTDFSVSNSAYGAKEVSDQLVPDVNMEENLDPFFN

[24] = biological target: Phosphatidylinositol 4-phosphate 5-kinase type-1 gamma (Homo sapiens) (UniProt O60331); assay: Inhibition of recombinant full-length human PIP5K1gamma at 1 uM using phosphatidylinositol 4-phosphate as substrate measured after 40 mins by HTRF assay relative to control
Phosphatidylinositol 4-phosphate 5-kinase type-1 gamma (Homo sapiens), sequence (O60331 whole entry): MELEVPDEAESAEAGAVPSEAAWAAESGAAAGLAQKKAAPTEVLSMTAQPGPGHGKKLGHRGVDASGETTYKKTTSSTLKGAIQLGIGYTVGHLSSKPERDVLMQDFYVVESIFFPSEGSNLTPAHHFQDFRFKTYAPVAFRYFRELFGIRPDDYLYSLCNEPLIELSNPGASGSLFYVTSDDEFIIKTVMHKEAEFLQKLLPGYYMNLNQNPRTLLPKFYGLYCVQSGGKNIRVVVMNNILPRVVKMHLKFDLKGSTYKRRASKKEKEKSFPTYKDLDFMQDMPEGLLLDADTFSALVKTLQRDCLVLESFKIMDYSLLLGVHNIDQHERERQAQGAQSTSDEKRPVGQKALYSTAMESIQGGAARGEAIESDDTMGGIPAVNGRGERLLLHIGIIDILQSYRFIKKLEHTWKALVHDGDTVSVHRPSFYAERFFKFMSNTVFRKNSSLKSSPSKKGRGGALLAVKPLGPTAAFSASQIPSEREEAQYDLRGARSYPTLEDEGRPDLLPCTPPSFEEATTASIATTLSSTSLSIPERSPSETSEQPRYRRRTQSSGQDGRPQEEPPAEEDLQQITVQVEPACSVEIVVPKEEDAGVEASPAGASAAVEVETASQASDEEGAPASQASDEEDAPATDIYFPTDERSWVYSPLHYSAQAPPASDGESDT

Compound: CN(C)C(=O)c1cc2cnc(Nc3ccc(NC(=O)CCCCCCCN=C=S)cc3)nc2n1C1CCCC1
- inhibition at 0.5 µM [1]: 11%
- IC50 [2]: 450 nM
- IC50 [3]: 837 nM
- IC50 [4]: 3430 nM
- Activity [5]: 14.5%
- Activity [6]: Active
- inhibition [7]: 31%
- inhibition [8]: 90%
- inhibition [9]: 6%
- inhibition [10]: 12%
- inhibition [11]: -4%
- inhibition [12]: 11%
- inhibition [13]: 11%
- inhibition [14]: 13%
- inhibition [15]: 3%
- inhibition [16]: 0%
- inhibition [17]: 24%
- inhibition [18]: 66%
- inhibition [19]: 9%
- inhibition [20]: 34%
- inhibition [21]: 33%
- inhibition [22]: 12%
- inhibition [23]: 22%
- inhibition [24]: 0%
